Screening results deposited in PubChem BioAssay by Johns Hopkins Ion Channel Center.
Shown are actives, neighbours in structure and some others; about 3.5% of the full set was active somewhere.
MrgX1 PAM – allosterically activates human MrgX1 receptor signaling; B-score at 10 µM; 310,000 tested, 0.63% active; Q96LB2; MrgX1-HEK293, Fluo-4 calcium flux, FDSS; hits give high values;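 active = plate-corrected calcium response at least 3 library SD above typical, normal starting fluorescence, not activating the receptor alone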;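 note: compound read alongside a low EC10 to EC30 dose of BAM8-22 agonist; peak minus trough fluorescence over baseline measured at the second addition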
Target sequence (Q96LB2 whole entry, looked up): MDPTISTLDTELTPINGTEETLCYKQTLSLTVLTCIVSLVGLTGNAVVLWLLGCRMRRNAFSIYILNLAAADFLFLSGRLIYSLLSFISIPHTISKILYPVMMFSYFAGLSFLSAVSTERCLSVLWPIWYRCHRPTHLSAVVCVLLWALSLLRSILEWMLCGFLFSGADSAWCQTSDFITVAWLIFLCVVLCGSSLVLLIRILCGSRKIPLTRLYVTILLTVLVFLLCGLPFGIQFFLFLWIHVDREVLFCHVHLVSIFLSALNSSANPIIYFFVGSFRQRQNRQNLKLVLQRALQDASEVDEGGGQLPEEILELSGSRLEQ
RGS4 block – inhibitors of human RGS4; P49798; HEK293 M3R/RGS4 inducible, Fluo-4 calcium flux; hits give high values; triggered by carbachol at its EC20; AID 463165; 310,000 tested, 0.45% active; B-score at 10 µM;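 active = B-score, a plate-corrected calcium signal, over three deviations above library mean, with baseline fluorescence within five deviations of library mean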;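 note: RGS4 expression induced by doxycycline in cells with stable M3 receptor; B-score is computed from the integrated fluorescence ratio over baseline after carbachol; higher B-score means a larger calcium signal and so more RGS4 inhibition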
Target sequence (P49798 whole entry, looked up): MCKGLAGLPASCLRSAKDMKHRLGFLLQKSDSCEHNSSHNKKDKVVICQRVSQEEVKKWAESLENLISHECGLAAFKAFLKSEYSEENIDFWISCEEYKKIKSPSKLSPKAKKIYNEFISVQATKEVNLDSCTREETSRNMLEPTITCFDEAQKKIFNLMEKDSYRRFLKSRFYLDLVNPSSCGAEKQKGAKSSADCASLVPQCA
RGS4 pot – potentiators or activators of RGS4; 310,000 tested, 0.92% active; AID 463111; HEK293 M3R/inducible RGS4, carbachol calcium flux Fluo4; hits give low values; B-score at 10 µM;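 active = B-score of the integrated calcium signal more than 4 SD below the library mean, with starting fluorescence not abnormally high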;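 note: negative B-score means reduced calcium response which marks RGS4 activation or potentiation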
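test system = HEK293 cells with stable M3R and inducible RGS4 | schedule = recording 10 s baseline at 1 Hz, 100 s post-agonist | technique = Fluo4-AM (2 µM) calcium-flux fluorescence, kinetic read | measure = Agonist-evoked peak-minus-minimum fluorescence over baseline, integrated ratio, B score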
MrgX1 agonist – activates human MrgX1 receptor signaling. Q96LB2. MrgX1-HEK293 cells, Fluo-4 calcium fluorescence, agonist mode; hits give high values. B-score at 10 µM. 310,000 tested, 0.44% active. AID 588627;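 active = calcium response B-score plate-corrected fluorescence ratio at least 3 library SD, with starting fluorescence B-score inside 5 SD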
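Material: MrgX1-expressing HEK293 cells; input: 15,000 cells per well; doses: test compound given as first of three sequential additions; schedule: overnight plating before 1 h dye loading; technique: Fluo-4 NW calcium-flux fluorescence, kinetic read; evaluation: baseline-normalised fluorescence change ratio, B-scored; control set: plate-wise positive and negative controls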
MrgX1 antagonist – blocks BAM8-22 activation of human MrgX1 receptor. Q96LB2. MRGX1-HEK293 calcium flux, Fluo-4, BAM8-22 antagonism; hits give low values. B-score at 10 µM. 310,000 tested, 1.3% active. AID 588676;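 active = calcium-response B-score plate-corrected more than 3 library SD below zero, starting fluorescence within 5 deviations, no agonist response on first addition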;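 note: peak minus trough fluorescence over baseline after final BAM8-22 challenge near maximal dose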
MrgX1 ag confirm – human MrgX1 agonism, re-confirmation screen; shares compounds with MrgX1 agonist; 600 tested, 78% active; AID 602412; MrgX1-HEK293, Fluo-4 calcium fluorescence, FDSS; activation, % at 10 µM;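 active = calcium signal rise, corrected for plate position, at least 3 library SD high, with starting brightness within 5 such deviations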
HEK293 Ca flux – MrgX1 antagonist counter-screen hit in parental HEK293 cells. shares compounds with MrgX1 antagonist. Fluo-4 calcium fluorescence, FDSS. fluorescence ratio F(max-min)/F0 at 10 µM. 4,000 tested, 2% active. AID 624111;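 active = duplicate-averaged calcium fluorescence ratio at least three times the standard deviation of buffer wells, a nonspecific response in parental cells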
HEK293 Ca counter – counter-screen for MrgX1 allosteric activators: effect in parental HEK293 cells; shares compounds with MrgX1 antagonist; parental HEK293 calcium flux, Fluo-4 fluorescence ratio; hits give high values; fluorescence ratio F(max-min)/F0 at 10 µM; 4,000 tested, 0.4% active;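 active = calcium fluorescence ratio, averaged over duplicates, at least 3 SD of the buffer-well ratio, meaning a nonspecific response in receptor-free cells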;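 note: untransfected parental HEK293 lacking MrgX1 used as counterscreen for MrgX1 allosteric activators; fluorescence change taken during the second addition on a kinetic imager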
HEK293 Ca cntr2 – activity in parental HEK293 cells lacking MrgX1 receptor. shares compounds with MrgX1 antagonist. Fluo-4 calcium fluorescence (FDSS); hits give high values. fluorescence ratio F(max-min)/F0 at 10 µM. 4,000 tested, 8.7% active;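 active = calcium fluorescence ratio at least three times the spread of buffer wells, meaning a non-specific response in parental cells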
Large screens that a line does not name were inactive (follow-up assays come after a bar, where shown).

Cc1[nH]n(-c2ccccc2)c(=O)c1C(=O)c1ccc(Cl)cc1	MrgX1 agonist 37 | MrgX1 ag confirm 116% | HEK293 Ca flux inactive | HEK293 Ca counter inactive | HEK293 Ca cntr2 inactive
CC1(C)CSC(=NCc2ccccc2)N1C(=O)c1cccc([N+](=O)[O-])c1	MrgX1 agonist 84 | MrgX1 ag confirm 505% | HEK293 Ca flux inactive | HEK293 Ca counter inactive | HEK293 Ca cntr2 103
COc1ccc(C(=O)N2CCCC2)cc1S(=O)(=O)N1CCOCC1	none
Cc1ccc(-c2ccc(C3C(C#N)=C(N)Oc4n[nH]c(C)c43)o2)cc1 (stereo not given)	MrgX1 agonist 37 | MrgX1 ag confirm 129% | HEK293 Ca flux inactive | HEK293 Ca counter inactive | HEK293 Ca cntr2 inactive
CCCCCCCC1CC(CSC(=N)N)OC1=O (stereo not given)	MrgX1 agonist 41 | MrgX1 ag confirm 164% | HEK293 Ca flux inactive | HEK293 Ca counter inactive | HEK293 Ca cntr2 inactive
COc1ccccc1N1CCN(C(=O)c2oc3cc(C)c(C)cc3c2C)CC1	none (no result: MrgX1 PAM, MrgX1 agonist, MrgX1 antagonist)
Cc1ccc2nc(SCC3CCCCO3)[nH]c2c1 (stereo not given)	none
Cc1[nH]nc2c1C(c1ccc(-c3ccc(Cl)cc3)o1)C(C#N)=C(N)O2 (stereo not given)	MrgX1 agonist 34 | MrgX1 ag confirm inactive | HEK293 Ca flux inactive | HEK293 Ca counter inactive | HEK293 Ca cntr2 inactive
S=c1[nH]nc(-c2ccc(Cl)cc2Cl)n1-c1ccccc1	none
CCc1ccc(-c2csc3ncn(Cc4ccc(C(=O)O)cc4)c(=O)c23)cc1	MrgX1 agonist 31 | MrgX1 ag confirm 149% | HEK293 Ca flux inactive | HEK293 Ca counter inactive | HEK293 Ca cntr2 inactive
Cn1c(=O)c(C(=O)NNC(=O)c2ccccc2F)c(O)c2ccccc21	MrgX1 agonist 65 | MrgX1 ag confirm 405% | HEK293 Ca flux inactive | HEK293 Ca counter inactive | HEK293 Ca cntr2 71
O=C(O)CCc1ccc(-c2ccc(Cl)cc2)n1Cc1ccco1	MrgX1 agonist 38 | MrgX1 ag confirm 159% | HEK293 Ca flux inactive | HEK293 Ca counter inactive | HEK293 Ca cntr2 inactive
CCOC(=O)c1cnn2c(C)cc(-c3ccc(F)cc3)nc12	MrgX1 agonist 26 | MrgX1 ag confirm inactive | HEK293 Ca flux inactive | HEK293 Ca counter inactive | HEK293 Ca cntr2 inactive
CCCCCn1c(=N)c(S(=O)(=O)c2ccc(Cl)cc2)cc2c(=O)n3cccc(C)c3nc21	MrgX1 agonist 27 | MrgX1 ag confirm 94% | HEK293 Ca flux inactive | HEK293 Ca counter inactive | HEK293 Ca cntr2 inactive
FC(F)(F)c1cc(N2CCN(Cc3ccccc3)CC2)c2ccccc2n1	none
CS(=O)(=O)c1nc(-c2ccccc2)cc(C(F)(F)F)n1	MrgX1 agonist 38 | MrgX1 ag confirm 184% | HEK293 Ca flux inactive | HEK293 Ca counter inactive | HEK293 Ca cntr2 inactive
CCOC(=O)c1sc(=S)n(-c2ccccc2)c1N	none
CCOC(=O)CNc1nc(-c2ccncc2)nc2ccccc12	MrgX1 agonist 56 (no result: RGS4 block, RGS4 pot) | MrgX1 ag confirm 236% | HEK293 Ca flux inactive | HEK293 Ca counter inactive | HEK293 Ca cntr2 47
CN(Cc1cccs1)C(=O)CCCc1c[nH]c2ccccc12	MrgX1 agonist 27 | MrgX1 ag confirm 161% | HEK293 Ca flux inactive | HEK293 Ca counter inactive | HEK293 Ca cntr2 inactive
CC(C)Oc1ccc(C(=O)NC2CCCCC2)cc1	none
O=C(COc1cc(Cl)c(Cl)cc1Cl)N1CCN(c2ccccn2)CC1	none
Cc1cc(C)c2c(=O)n(CC(=O)NC3CCCC3)sc2n1	MrgX1 agonist 29 | MrgX1 ag confirm 183% | HEK293 Ca flux inactive | HEK293 Ca counter inactive | HEK293 Ca cntr2 inactive
Cc1c(C(O)CN2CCN(Cc3ccc4c(c3)OCO4)CC2)c2ccccc2n1C (stereo not given)	MrgX1 agonist 33 | MrgX1 ag confirm inactive | HEK293 Ca flux inactive | HEK293 Ca counter inactive | HEK293 Ca cntr2 inactive
CC(C)(C)c1ccc(S(=O)(=O)/N=C2\C=C(NS(=O)(=O)c3ccccc3)C(=O)c3ccccc32)cc1	MrgX1 agonist 27 | MrgX1 ag confirm 80% | HEK293 Ca flux inactive | HEK293 Ca counter inactive | HEK293 Ca cntr2 57
CCCc1[nH]n(-c2nc3ccccc3s2)c(=O)c1C=NCC1CCCO1 (stereo not given)	MrgX1 agonist 51 | MrgX1 ag confirm 187% | HEK293 Ca flux inactive | HEK293 Ca counter inactive | HEK293 Ca cntr2 inactive
C/C=C(\C)CN1CCC(n2nccc2NC(=O)CCCc2ccccc2)CC1	none
O=C(NC(=S)NNC(=O)[C@H]1C[C@@H]1c1ccccc1)c1ccc(F)cc1	none
Cc1ccccc1OCC(=O)Nc1ccc2c(c1)Cc1ccccc1-2	none
CC1CCN(C2=NN3C(=N)/C(=C\c4ccc(OC(=O)c5ccco5)cc4)C(=O)N=C3S2)CC1	none
O=C(CN1C(=O)NC2(CCCC2)C1=O)NNC(=O)c1ccc(F)cc1	none
COC(=O)c1cc(-c2ccc(Br)cc2)on1	none
O=C(CS(=O)Cc1ccccc1Cl)Nc1ccccc1Cl (stereo not given)	none
COC(=O)Cc1nc(NC(=O)c2cccs2)sc1C	MrgX1 agonist 28 | MrgX1 ag confirm 149% | HEK293 Ca flux inactive | HEK293 Ca counter inactive | HEK293 Ca cntr2 inactive
CCn1c(=O)c(C(=O)NNC(=O)c2ccccc2Cl)c(O)c2ccccc21	MrgX1 agonist 105 | MrgX1 ag confirm 322% | HEK293 Ca flux inactive | HEK293 Ca counter inactive | HEK293 Ca cntr2 78
O/C(=C\c1ccc2ccccc2n1)c1ccncc1	MrgX1 agonist 64 | MrgX1 ag confirm 355% | HEK293 Ca flux inactive | HEK293 Ca counter inactive | HEK293 Ca cntr2 127
COc1ccc(CN=Cc2c(O)[nH]c3ccccc23)cc1	none
CCCCNc1cc(C)nc(NCc2ccccc2)n1	MrgX1 agonist 29 | MrgX1 ag confirm 241% | HEK293 Ca flux inactive | HEK293 Ca counter inactive | HEK293 Ca cntr2 inactive
COC(=O)c1ccc(NC(=O)c2ccccc2-c2ccccc2C(=O)O)cc1	none
CNCCCOc1ccc(C(C)(C)c2ccccc2)cc1	none (no result: MrgX1 PAM, MrgX1 agonist, MrgX1 antagonist)
Cc1cc(N2CCC(C)CC2)nc(NCc2ccccc2)n1	RGS4 pot -7, MrgX1 agonist 46 | MrgX1 ag confirm 148% | HEK293 Ca flux inactive | HEK293 Ca counter inactive | HEK293 Ca cntr2 inactive
COc1cc(SC)ccc1C(=O)Nc1ccc(Cl)cn1	MrgX1 agonist 40 | MrgX1 ag confirm inactive | HEK293 Ca flux inactive | HEK293 Ca counter inactive | HEK293 Ca cntr2 inactive
